Measurements gathered from unrelated publications.
Target: Testis-specific serine/threonine-protein kinase 2 (TSSK2, Homo sapiens, UniProt Q96PF2)
One construct used (Q96PF2 1-358): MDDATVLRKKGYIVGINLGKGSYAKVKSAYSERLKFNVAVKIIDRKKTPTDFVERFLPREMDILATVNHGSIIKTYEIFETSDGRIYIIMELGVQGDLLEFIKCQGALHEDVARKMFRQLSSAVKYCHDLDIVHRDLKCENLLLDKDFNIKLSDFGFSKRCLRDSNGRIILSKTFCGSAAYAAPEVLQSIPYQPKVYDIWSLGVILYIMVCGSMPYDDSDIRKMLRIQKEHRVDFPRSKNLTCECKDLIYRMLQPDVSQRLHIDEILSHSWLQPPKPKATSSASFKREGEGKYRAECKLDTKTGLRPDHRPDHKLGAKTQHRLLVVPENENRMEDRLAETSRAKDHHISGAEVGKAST

SMILES	effect on	action	technique	tested at	endpoint	result
CCCS(=O)(=O)Nc1ccc(F)c(C(=O)c2c[nH]c3ncc(-c4ccc(Cl)cc4)cc23)c1F	enzyme activity	inhibitor		1 µM	inhibition	< 10%
CC(C)(C)c1nc2c(s1)c1nc(N)ncc1c1ccc(NS(=O)(=O)c3c(F)cccc3F)c(F)c12	enzyme activity	inhibitor	radiometric	1 µM	remaining activity	95%
O=C(Nc1cnn(-c2csc(C(=O)NC3COC3)c2)c1)Nc1c(F)cccc1Cl	enzyme activity	inhibitor		5 µM	remaining activity	95.1%
Cc1ccc(Nc2nccc(N(C)c3ccc4c(C)n(C)nc4c3)n2)cc1S(N)(=O)=O	enzyme activity	inhibitor		0.3 µM	inhibition	0%
CCOc1cc(-c2nncn2C)ccc1Nc1ncc2cc(C)nc(NCC(C)(C)C)c2n1	enzyme activity	inhibitor	FRET	1 µM	inhibition	< 15%
CC(C)(O)[C@H]1CC[C@H](Nc2ccc3ncc(-c4cccc(C(F)(F)F)c4)n3n2)CC1	enzyme activity	inhibitor		1 µM	remaining activity	101%
CNC(=O)c1cc(Oc2ccc(NC(=O)Nc3ccc(Cl)c(C(F)(F)F)c3)cc2)ccn1	enzyme activity	inhibitor		10 µM	inhibition	-1%
Cc1cc(NC(=O)c2cccc3cc(-c4cccc5[nH]nc(N)c45)ccc23)ccc1F	enzyme activity	inhibitor		0.1 µM	activity vs control	99%
COc1cc2ncnc(Nc3ccc(Oc4ccccc4)c(C)c3C)c2cc1OC	enzyme activity	inhibitor		1 µM	inhibition	3%
CCN(CC)CCNC(=O)c1c(C)[nH]c(/C=C2\C(=O)Nc3ccc(F)cc32)c1C	enzyme activity	inhibitor		0.3 µM	inhibition	0%
O=C1Nc2ccc(Cl)cc2C1=Cc1cc(Cl)c(O)c(Cl)c1	cell-free assay			0.5 µM	remaining signal	94.4%
CN1CC(Oc2cnc(C#N)cc2-c2ccn3nc(NC(=O)C4CC4)cc3c2)C1	enzyme activity	inhibitor		1 µM	inhibition	0%
CCN(CC)c1ccc(C2=NNC(=O)CC2C)cc1[N+](=O)[O-] (stereo not shown)	enzyme activity	inhibitor		10 µM	remaining activity	96%
